In PMC5743405 (International Journal of Oncology, 2017):
“Also recorded” adds a separate entry of the source.

Tests used:
[1] = tested on: PTHR1; assay: PathHunter β-arrestin; format: cell-based; conditions: 6 μM
Summary of the method: (§1)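 β-Arrestin recruitment to GPCR read by β-galactosidase fragment complementation and chemiluminescence. Agonist: % = 100 × (test − vehicle)/(max control ligand − vehicle), hit at >30% and RLU > baseline + 3 SD. Antagonist, against EC80 agonist: % inhibition = 100 × (1 − (test − vehicle)/(EC80 − vehicle)), hit at >35% and RLU < EC80 − 3 SD.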

[2] = tested on: CXCR4; assay: PathHunter β-arrestin; format: cell-based; conditions: 6 μM
Summary of the method: (§2)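 Engineered cells express the receptor fused to one β-galactosidase fragment (ED) and β-arrestin fused to the complementing fragment (EA). Receptor activation recruits β-arrestin, which restores enzyme activity, and this is read by chemiluminescence (RLU). Agonist % activity is 100% × (test − vehicle)/(maximal control ligand − vehicle). Antagonist mode is challenged with an EC80 control agonist, and % inhibition is 100% × (1 − (test − vehicle)/(EC80 − vehicle)). Hits require >30% activity or >35% inhibition, plus a 3×SD RLU margin.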

[3] = tested on: RXFP3; assay: PathHunter β-arrestin; format: cell-based; conditions: 6 μM
Summary of the method: as §1

[4] = tested on: CNR2; assay: PathHunter β-arrestin; format: cell-based; conditions: 6 μM
Summary of the method: as §2

[5] = tested on: JJ012 chondrosarcoma cells; assay: immunocytochemistry, PRP-1 localization; format: cell-based, human; conditions: PRP-1 antibody, Zenon Alexa Fluor 488; DAPI nuclear stain
[6] = tested on: TLR1; assay: western blot, JJ012 cells; format: cell-based, human; conditions: vs untreated control, overnight incubation
Summary of the method: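 JJ012 cells seeded at 1×10^6 cells/ml in 6-well clusters and incubated overnight at 37°C, 5% CO2 with or without test compound. Lysed with protease inhibitor (1:100) and centrifuged at 15,000 × g, 4°C. Protein loaded at 20 μg/lane with reducing agent, run on polyacrylamide gel, transferred to PVDF, probed with rabbit anti-TLR primaries and HRP-linked secondaries.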

[7] = tested on: HRH3; assay: PathHunter β-arrestin; format: cell-based; conditions: 6 μM
Summary of the method: (§3)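 Vendor-run (DiscoveRx) PathHunter enzyme fragment complementation. β-Arrestin carries the EA fragment and the receptor carries ED; recruitment restores β-gal activity, read by chemiluminescence (RLU). Agonist % activity = vehicle-subtracted RLU relative to max control ligand (gpcrMAX) or to vehicle (orphanMAX). Antagonist % inhibition = 100% × (1 − vehicle-subtracted sample RLU / vehicle-subtracted EC80 agonist control RLU).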

[8] = tested on: FPR1; assay: PathHunter β-arrestin; format: cell-based; conditions: antagonist mode, 6 μM
Summary of the method: as §2

[9] = tested on: CCR5; assay: PathHunter β-arrestin; format: cell-based; conditions: antagonist mode, 6 μM
Summary of the method: as §2

[10] = tested on: CHRM2; assay: PathHunter β-arrestin; format: cell-based; conditions: 6 μM
Summary of the method: as §2

[11] = tested on: OPRD1; assay: PathHunter β-arrestin; format: cell-based; conditions: antagonist mode, 6 μM
Summary of the method: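 GPCR-ED fusion and β-arrestin-EA fusion; arrestin recruitment restores β-galactosidase, read by chemiluminescence. Antagonist mode uses EC80 agonist challenge. % inhibition = 100 × (1 − (test − vehicle RLU)/(EC80 control − vehicle RLU)). Hit requires >35% inhibition and mean RLU below EC80 RLU − 3 × EC80 SD.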

[12] = tested on: VIPR2; assay: PathHunter β-arrestin; format: cell-based; conditions: 6 μM
Summary of the method: as §1

[13] = tested on: LTB4R; assay: PathHunter β-arrestin; format: cell-based; conditions: agonist mode, 6 μM
Summary of the method: as §3

[14] = tested on: HCRTR2; assay: PathHunter β-arrestin; format: cell-based; conditions: antagonist mode, 6 μM
Summary of the method: as §3

[15] = tested on: PTAFR; assay: PathHunter β-arrestin; format: cell-based; conditions: 6 μM
Summary of the method: as §1

[16] = tested on: SSTR3; assay: PathHunter β-arrestin; format: cell-based; conditions: 6 μM
Summary of the method: as §1

[17] = tested on: TLR9; assay: western blot, JJ012 cells; format: cell-based, human; conditions: vs untreated control, overnight incubation
[18] = tested on: NMU1R; assay: PathHunter β-arrestin; format: cell-based; conditions: 6 μM
Summary of the method: as §3

[19] = tested on: PROKR2; assay: PathHunter β-arrestin; format: cell-based; conditions: antagonist mode, 6 μM
[20] = tested on: GLP2R; assay: PathHunter β-arrestin; format: cell-based; conditions: agonist mode, 6 μM
Summary of the method: as §3

[21] = tested on: GPR92; assay: PathHunter β-arrestin; format: cell-based; conditions: 6 μM
Summary of the method: as §3

[22] = tested on: GLP1R; assay: PathHunter β-arrestin; format: cell-based; conditions: antagonist mode, 6 μM
Summary of the method: as §3

[23] = tested on: PTHR2; assay: PathHunter β-arrestin; format: cell-based; conditions: antagonist mode, 6 μM
[24] = ref [61]; cited from earlier work
[25] = tested on: BDKRB2; assay: PathHunter β-arrestin; format: cell-based; conditions: antagonist mode, 6 μM
Summary of the method: (§4)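 β-Arrestin recruitment assay: the enzyme acceptor is fused to β-arrestin and the ED fragment to the GPCR. Recruitment restores β-galactosidase, read by chemiluminescence. % activity = 100% × (test − vehicle)/(max control ligand − vehicle). % inhibition = 100% × (1 − (test − vehicle)/(EC80 control − vehicle)). An agonist hit needs >30% activity and RLU > baseline + 3×SD. An antagonist hit needs >35% inhibition and RLU < EC80 RLU − 3×SD.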

[26] = tested on: CCR6; assay: PathHunter β-arrestin; format: cell-based; conditions: antagonist mode, 6 μM
Summary of the method: as §2

[27] = tested on: CX3CR1; assay: PathHunter β-arrestin; format: cell-based; conditions: 6 μM
Summary of the method: as §2

[28] = tested on: BDKRB1; assay: PathHunter β-arrestin; format: cell-based; conditions: 6 μM
Summary of the method: as §4

[29] = tested on: TSHR(L); assay: PathHunter β-arrestin; format: cell-based; conditions: antagonist mode, 6 μM
[30] = tested on: NPBWR2; assay: PathHunter β-arrestin; format: cell-based; conditions: 6 μM
Summary of the method: as §3

[31] = tested on: TET1/2 and SOCS3; conditions: human chondrosarcoma; ref previously reported ([8],[9]); cited from earlier work
[32] = tested on: CCR1; assay: PathHunter β-arrestin; format: cell-based; conditions: antagonist mode, 6 μM
Summary of the method: as §4

Proline rich polypeptide 1 [PRP-1]
% Activity ([1]; agonist mode): 1%
% Inhibition ([1]; antagonist mode): −2%
% Activity ([2]; agonist mode): 2%
% Inhibition ([2]; antagonist mode): 2%
% Activity ([3]; agonist mode): 6%
% Inhibition ([3]; antagonist mode): −3%
% Activity ([4]; agonist mode): −2%
% Inhibition ([4]; antagonist mode): 5%
localization [5]: manifested its presence in the nucleus
protein expression [6]: strong upregulation; also recorded: upregulated protein expression of TLR1 and TLR2 in dose-dependent manner
% Activity ([7]; agonist mode): 2%
% Inhibition ([7]; antagonist mode): −6%
% Inhibition [8]: −4%
% Inhibition [9]: −2%
% Activity ([10]; agonist mode): 1%
% Inhibition ([10]; antagonist mode): −6%
% Inhibition [11]: −2%
% Activity ([12]; agonist mode): 1%
% Inhibition ([12]; antagonist mode): −3%
% Activity [13]: 1%
% Inhibition [14]: −1%
% Activity ([15]; agonist mode): 1%
% Inhibition ([15]; antagonist mode): −8%
% Activity ([16]; agonist mode): 1%
% Inhibition ([16]; antagonist mode): −5%
protein expression [17]: no indication of PRP-1 effect
% Activity ([18]; agonist mode): 1%
% Inhibition ([18]; antagonist mode): −3%
% Inhibition [19]: 8%
% Activity [20]: 1%
% Activity ([21]; agonist mode): 1%
% Inhibition ([21]; antagonist mode): 12%
% Inhibition [22]: −9%
% Inhibition [23]: −1%
antibacterial properties [24]: antibacterial properties
% Inhibition [25]: 5%
% Inhibition [26]: 2%
% Activity ([27]; agonist mode): 1%
% Inhibition ([27]; antagonist mode): 2%
% Activity ([28]; agonist mode): 1%
% Inhibition ([28]; antagonist mode): −8%
% Inhibition [29]: −4%
% Activity ([30]; agonist mode): 1%
% Inhibition ([30]; antagonist mode): −3%
expression of TET1/2 and SOCS3 [31]: significant upregulation
% Inhibition [32]: −3%
